According to paper PMC7003773 (Clinical Pharmacology in Drug Development, 2019):
Read-outs that look alike come from different tables or passages of the source.

How the values were obtained:
[1] = Population pharmacokinetic analysis of clinical plasma concentration data; format: in vivo, human
Summary of the method: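 Plasma sampled 1, 18, 23 and 36–48 h post-infusion. Assayed by LC-MS/MS (0.5–500 µg/mL), sub-0.5 µg/mL values dropped. Modelled in NONMEM with FOCE, log-normal IIV, stepwise covariates (forward P < .01, backward P < .001) and bootstrap uncertainty. T1/2 taken from 100 000 parameter draws.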

[2] = tested on: Staphylococcus aureus, Streptococcus pyogenes, Streptococcus dysgalactiae, vancomycin-susceptible Enterococcus faecalis; assay: MIC distributions from 2017 surveillance program; format: cell-based; conditions: 2017 surveillance data, United States and Europe, 4 most relevant species
Summary of the method: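 Isolates came from the 2017 surveillance program: 70 US medical centers across 9 Census regions and 38 centers in 18 European countries. MICs were determined centrally at one reference laboratory by CLSI M07-A10 (2015) dilution methods. Isolate counts: S. aureus n = 8833, S. pyogenes n = 941, S. dysgalactiae n = 312, vancomycin-susceptible E. faecalis n = 1060. Distributions were plotted as histograms on a log MIC axis.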

S. aureus = conditions: neutropenic murine thigh model; cited from earlier work
[3] = cited from earlier work
serum albumin = conditions: intravenous dose; unchanged by drug concentration, renal impairment or hepatic function; cited from earlier work
[4] = final popPK model, typical value

For `CN[C@H]1C(=O)N[C@@H]2Cc3ccc(cc3)Oc3cc4cc(c3O[C@@H]3O[C@H](C(=O)O)[C@@H](O)[C@H](O)[C@H]3NC(=O)CCCCCCCCC(C)C)Oc3ccc(cc3Cl)[C@@H](O)[C@@H]3NC(=O)[C@H](NC(=O)[C@@H]4NC(=O)[C@@H](NC2=O)c2cc(cc(O)c2Cl)Oc2cc1ccc2O)c1ccc(O)c(c1)-c1c(O[C@H]2O[C@H](CO)[C@@H](O)[C@H](O)[C@@H]2O)cc(O)cc1[C@@H](C(=O)NCCCN(C)C)NC3=O` [dalbavancin], the “total volume of distribution” value ([1]; 3-compartment popPK model) was about 15 L, the T1/2 ([1]; calculated from 100 000 random samples drawn from mean and covariance of estimated model parameters) was 8.77 days and the “Q2, distributional clearance” value ([1]; final popPK model, no IIV) was 0.288 L/h. The “Q3, distributional clearance” value ([1]; final popPK model, no IIV) was 2.11 L/h, the “V1, central volume of distribution” value [1, 4] was 3.04 L and the V2 [1, 4] was 8.78 L. The V3 [1, 4] was 3.28 L, the “rightmost histogram bar of the MIC distributions (highest MIC observed)” value [2] was 0.25 and the “2-log kill target, fAUC/MIC” value (S. aureus) was 111.1. For the same molecule, the “total volume of distribution (Vd)” value [3] was about 16 L, the total drug clearance ([3]; healthy subjects) was “approximately 0.04 L/h” and the “fraction of dose excreted as minor metabolite” value ([3]; healthy volunteers, 1000 mg intravenous dose of dalbavancin, by 42 days postdose) was 12%. For the same molecule, the “fraction of dose excreted in the feces” value ([3]; healthy volunteers, 1000 mg intravenous dose, by 42 days postdose) was “one‐third”, the “fraction of dose excreted in urine unmodified” value ([3]; healthy volunteers, 1000 mg intravenous dose) was “one‐third” and the terminal half-life ([3]; intravenous) was over 14 days. For the same molecule, the total drug clearance ([3]; patients) was about 0.058 L/h and the “fraction bound to serum albumin / plasma protein” value (serum albumin) was “approximately 93%”.
